# Results as given in PubChem BioAssay AID504382 (The Scripps Research Institute Molecular Screening Center, 2011).
# Among all 2,500 compounds or so, about 460 (18%) were called active. A selection follows. Unmarked numbers belong to inactive results.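 Rule for the calls: active = mean activation above a cutoff of low control average plus 3 SD from the earlier screen (cut at about 12% in these data); inactive = the rest.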
# Assay: compound fluorescence interference without thin filaments, confirmation, artefact control for cardiac RTF calcium sensitizer project, biochemical (AID 504382)
# Conditions: IANBD fluorescence interference counterscreen, buffer, EC20 Ca2+; at 7.2 µM; active compounds read high; scaled: EC20 calcium 0, EC100 calcium 100
# Procedure, shortened: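 Technique: fluorescence, 480/540 nm / Medium: MOPS-based buffer with KCl, MgCl2, EGTA, NTA, DTT, pH 7.2 / Probe or stimulus: calcium at EC20 level, 0.472 mM final / Repeats: triplicate wells per compound / Times: 15 min compound exposure at 25 °C / Measure: compound fluorescence interference relative to control well signal range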
row,SMILES,fluorescence artifact activation
1,CCOC(=O)/C(=N\Nc1ccc(C(C)=O)cc1)c1csc(Nc2ccccc2)n1,-0.08%
2,Cc1ccc(S(=O)(=O)N2CC(C(=O)O)=CC[C@H]2c2ccc(Cl)cc2)cc1,0.03%
3,CC(C)NC(=O)/C(C#N)=C/c1ccc(N(C)C)o1,0.18%
4,CCOC(=O)Cn1nc2sc3ccccc3n2c(=O)c1=O,-0.05%
5,CC1(C)CC(CC(=O)Nc2nccs2)(c2ccccc2)CCO1 (configuration not stated),239% (active)
6,COCCNC(=O)CSc1nc(N)c(NC(=O)c2ccccc2F)c(=O)[nH]1,1.87%
7,CSc1c(CC(=O)NCCO)n(C)c2ccccc12,4.19%
8,CCSc1nnc(-c2sc3nnc(-c4ccccc4)c(-c4ccccc4)c3c2N)o1,0.15%
9,CCOC(=O)CC1=NS(=O)(=O)c2ccccc2N1,2.81%
10,C=CCOc1ccc(Br)cc1CNCC,6.82%
11,CC(=O)Nc1ccc(NC(=O)C(C)OC(=O)/C(C#N)=C/c2ccc(N(C)C)cc2)cc1 (configuration not stated),2.64%
12,CCc1ccc(-n2c(O)c(C=NCCN(CC)CC)c(=O)[nH]c2=O)cc1,2.92%
13,COc1ccc(C(=O)/C=C/c2cn(CC(O)CN3CCN(C)CC3)c3ccccc23)cc1OC (configuration not stated),18.9% (active)
14,N#CC1(C#N)CC(C=O)=C(N)C1(C#N)CC(=O)c1ccc(F)cc1 (configuration not stated),2.93%
15,NC(=O)CC(NC(=O)Cc1ccc(Cl)cc1)c1ccc(N2CCN(c3ccccn3)CC2)c([N+](=O)[O-])c1 (configuration not stated),51.4% (active)
16,Nc1c(C(=O)c2ccc(Cl)cc2)sc2nsc(SCCN3CCOCC3)c12,0.08%
17,O=S(=O)(Nc1nc2ccccc2nc1N1CCN(c2ccccn2)CC1)c1ccc(Cl)cc1,-0.09%
18,O=C(N/N=C/c1cccc([N+](=O)[O-])c1)c1cnccn1,-0.02%
19,Cc1c(C)c2c(OCC(=O)N3CCC(O)CC3)cc3c(c2oc1=O)CCC(C)(C)O3,-0.07%
20,CCn1c(C)c(CCC(=O)O)c(=O)n2nc(-c3ccccc3OC)cc12,0.2%
21,CN1CC=C2C(C#N)=C(N)C(C#N)(C#N)[C@H](c3cccs3)[C@H]2C1,0.05%
22,Cc1ccc(-n2c(C)n[nH]c2=S)cc1,1.66%
23,Cn1c(=O)cc(SCC(=O)NCC2COc3ccccc3O2)c2ccccc21 (configuration not stated),0.03%
24,CC(=O)N1C(=O)C(=C2C=C(C)OC(C)=C2)c2ccccc21,21.3% (active)

row,SMILES,fluorescence artifact activation
1,CCCCN(C(=O)c1ccc([N+](=O)[O-])o1)c1c(N)n(CCCC)c(=O)[nH]c1=O,-0.06%
2,Cc1cc(-n2c(=O)c(C#N)cc3c(=O)n4ccccc4nc32)no1,0.34%
3,CC(/C=N/Nc1ccc2nncn2n1)=C\c1ccccc1,12.9% (active)
4,CCOc1ccc(N(C)c2ccc(/C=C3/SC(=S)NC3=O)cc2)cc1,0.1%
5,COC(=O)CSc1nc2c(c(=O)n(C)c(=O)n2C)n1CCCc1ccccc1,52.3% (active)
6,CCN1CC=C2C(C#N)=C(N)C(C#N)(C#N)C(c3cc(Cl)ccc3Cl)C2C1 (configuration not stated),95% (active)
7,Oc1ccc2ccccc2c1C=NCc1cn2ccsc2n1,-0.01%
8,N#CCC(=O)N/N=C/c1ccc(N2N=C(c3ccccc3)CC2c2ccccc2)cc1 (configuration not stated),-0.02%
9,Cc1noc(C)c1NC(=O)N(C)C[C@H]1Oc2c(NS(=O)(=O)c3cccs3)cccc2C(=O)N([C@H](C)CO)C[C@@H]1C,-0.07%
10,CCCCNc1ccc2c3c(cccc13)C(=O)N(CCCC)C2=O,-0.02%
11,CCOc1ccc(C(=O)NCC(=O)N2CCC3CCCCC3C2)cc1OCC (configuration not stated),59.4% (active)
12,COc1ccc(CN2CCC(C(=O)N3CCN(c4ccccc4F)CC3)CC2)cc1OC,0.36%
13,COc1ccccc1NC(=O)CC(=O)CSc1nnc(-c2ccc(C)cc2)n1-c1ccccc1,-0.03%
14,COc1ccc(N2CCN(c3ccc([N+](=O)[O-])cc3Cl)CC2)cc1,18.2% (active)
15,COc1ccc(Cl)cc1NC(=O)CN(C)C(=O)c1ccc(N2CCCCCC2)c([N+](=O)[O-])c1,21.3% (active)
16,COc1ccc(CCNC(=O)C2CC(c3c(Cl)cccc3Cl)=NO2)cc1 (configuration not stated),-0.04%
17,CCOC(=O)C1=C(C)N(CCCCCC(=O)O)C(=O)NC1c1ccccc1Cl (configuration not stated),0.06%
18,C#CCN1c2ccccc2Sc2cccnc21,0.15%
19,NC(=O)[C@@H]1CCCNc2c(I)cc([N+](=O)[O-])cc2C(=O)N[C@@H](CCC(=O)O)C(=O)N[C@@H](CO)C(=O)N1,0%
20,CC(=O)c1ccc(C(=O)Nc2sc3c(c2C(N)=O)CCN(Cc2ccccc2)C3)cc1,-0.06%
21,Cc1c(C(=O)NCc2ccco2)cccc1[N+](=O)[O-],4.18%
22,COC(=O)c1cc(N2CCN(C)CC2)nc2ccccc12,0.05%
23,COc1cc(/C=N\NC(=O)CC(=O)NCCc2ccccc2)ccc1O,0.17%
